Active and inactive are the calls of the source. The calls are words filed in the database; no cut-off is given here. Positions of bridges follow the written chain, without caps; N, C: chain ends. Non-standard residues stand in square brackets, D forms with d. Residues, ends and D or L forms follow the SMILES beside them. NMeW = CN[C@@H](Cc1c[nH]c2ccccc12)C(=O)O; 2Abz = Nc1ccccc1C(=O)O

We go through 4 compounds from ChEMBL document CHEMBL3351517, “Psychrophilins E-H and versicotide C, cyclic peptides from the marine-derived fungus Aspergillus versicolor ZLN-60” (J Nat Prod, 2014).

What all share (assay type): functional, cell-based
For one test, the system named is A549. Description: Cytotoxicity against human A549 cells by SRB assay.
Another test relates to HeLa. Description: Cytotoxicity against human HeLa cells by SRB assay. For orientation: Sulforhodamine B stains cellular protein and so reports cell mass.
A further test has as its system SMMC-7721. Description: Cytotoxicity against human SMMC7721 cells by SRB assay.
The next test relates to HepG2. Description: Lipid-lowering activity in human HepG2 cells assessed as reduction in oleic acid-elicited intracellular lipid accumulation at 10 uM after 6 hrs by Oil Red O staining method. In outline: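 HepG2 cells were kept in DMEM with 10% FBS and penicillin/streptomycin (100 μg/mL). At 70−80% confluence, cells were loaded with oleic acid (100 μM in DMEM) for 12 h. They were then exposed to test agent (10 μM) in DMEM/100 μM oleic acid for a further 6 h. Simvastatin served as positive control and DMEM/oleic acid as blank. Lipid was read by Oil Red O staining.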

In general, IC50 refers to the concentration at which inhibition is half-maximal. Low readings indicate greater potency, high ones weaker potency. With `CC(=O)N(C)[C@@H]1C(=O)N2CCC[C@H]2C(=O)Nc2ccccc2C(=O)n2cc(c3ccccc32)[C@H]1O`, the IC50 with A549, with HeLa and with SMMC-7721 was more than 100 µM in each case. In the test with HepG2, the outcome was Active.
For `CC(=O)N[C@H]1Cc2cn(c3ccccc23)C(=O)c2ccccc2NC(=O)[C@@H]2CCCN2C1=O` (Ac-Trp-Pro-[2Abz]; lactam 1-C), the IC50 with A549, with HeLa and with SMMC-7721 was more than 100 µM each time.
In the case of `CC(=O)N(C)[C@H]1Cc2cn(c3ccccc23)C(=O)c2ccccc2NC(=O)[C@@H]2CCCN2C1=O` (Ac-[NMeW]-Pro-[2Abz]; lactam 1-C), the IC50 in the test with A549, in the test on HeLa and with SMMC-7721 was more than 100 µM each time.
Turning to `CC(=O)N(C)[C@@H]1C(=O)N2CCC[C@H]2C(=O)Nc2ccccc2C(=O)n2cc(c3c(O)cccc32)[C@H]1O`, the IC50 in the test on A549, in the test on HeLa and with SMMC-7721 was more than 100 µM each time.
